Experimental data from ChEMBL document CHEMBL4411269, “Required Immunoproteasome Subunit Inhibition Profile for Anti-Inflammatory Efficacy and Clinical Candidate KZR-616 ((2 S,3 R)- N-(( S)-3-(Cyclopent-1-en-1-yl)-1-(( R)-2-methyloxiran-2-yl)-1-oxopropan-2-yl)-3-hydroxy-3-(4-methoxyphenyl)-2-(( S)-2-(2-morpholinoacetamido)propanamido)propenamide)” (J Med Chem, 2018).
Calls of active or inactive are those of the source. The rule behind the calls is not given here.

What was measured:
Mus musculus [1] = assay: In vivo inhibition of LMP2 in Balb/c mouse splenocytes at 20 mg/kg, iv followed by dosing repeat on day 6, 8, 11, 13 and 15 and co-treated with 5 mg/kg, iv KZR-504 and measured on 1 hr post last dose; format: functional, organism-based
How it was run: (§1)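 BALB/c mice dosed iv bolus in 10% sulfobutyl ether−β-cyclodextrin/10 mM sodium citrate pH 3.5; tissues taken 1 h after administration. Splenocytes strained and red cells lysed; kidney frozen, then bead-homogenized. Hypotonic lysate (20 mM Tris pH 8, 5 mM EDTA) at 1 mg/mL (spleen) or 5 mg/mL (kidney) run in the ProCISE active-site ELISA. Background-subtracted, protein-normalized activity relative to vehicle animals; n = 3.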

PBMC [2] = assay: Cytotoxicity in human PBMC assessed as reduction in cell viability at 125 nM relative to control; format: cell-based; conditions: 0.125 µM
PBMC [3] = assay: Antiinflammatory activity in human PBMC assessed as reduction in LPS-stimulated IL-6 expression at 125 nM preincubated for 1 hr followed by LPS stimulation measured after 24 hrs by ELISA; format: functional, cell-based
How it was run: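 Cryopreserved healthy-donor PBMC in RPMI 1640 with 5% heat-inactivated FBS, 250 000 cells/well. Compound (0.1% DMSO final) for 1 h at 37 °C, 5% CO2, then 4 washes with medium. Stimulated with 1 μg/mL LPS for 24 h; supernatant TNFα, IL-6 and IL-12/23p40 by electrochemiluminescent immunoassay. Mean level relative to DMSO controls, n = 6.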

[4] = target: T1, Proteasome subunit beta type-10 (Homo sapiens) (UniProt P40306); assay: Inhibition of MECL1 in human PBMC at 125 nM in presence of KZR-504 by ELISA
T1 sequence (whole entry): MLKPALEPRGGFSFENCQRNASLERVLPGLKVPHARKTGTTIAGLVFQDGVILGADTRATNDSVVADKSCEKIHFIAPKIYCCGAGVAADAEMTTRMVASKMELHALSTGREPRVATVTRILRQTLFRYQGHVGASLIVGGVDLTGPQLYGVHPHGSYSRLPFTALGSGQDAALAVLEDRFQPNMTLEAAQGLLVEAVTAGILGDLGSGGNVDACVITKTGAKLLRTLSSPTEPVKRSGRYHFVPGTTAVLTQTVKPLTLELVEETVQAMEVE
How it was run: (§2)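 Cryopreserved healthy-donor human PBMC in RPMI 1640 with 5% heat-inactivated FBS, exposed to compound (0.1% DMSO final) for 1 h at 37 °C, 5% CO2, then washed. Subunit-specific active-site occupancy read by ProCISE: biotinylated active-site probe binding, denaturation, streptavidin capture, subunit-specific antibody and HRP chemiluminescence. Signal normalized to protein and expressed relative to DMSO controls.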

[5] = Toxicity in Balb/c mouse assessed as change in body weight at 20 mg/kg, iv followed by dosing repeat on day 6, 8, 11, 13 and 15 and co-treated with 5 mg/kg, iv KZR-504 and measured until day 18; format: organism-based; conditions: in vivo
[6] = target: T2, Proteasome subunit beta type-9 (Homo sapiens) (UniProt P28065); assay: Inhibition of LMP2 in human PBMC at 125 nM in presence of KZR-504 by ELISA
T2 sequence (whole entry): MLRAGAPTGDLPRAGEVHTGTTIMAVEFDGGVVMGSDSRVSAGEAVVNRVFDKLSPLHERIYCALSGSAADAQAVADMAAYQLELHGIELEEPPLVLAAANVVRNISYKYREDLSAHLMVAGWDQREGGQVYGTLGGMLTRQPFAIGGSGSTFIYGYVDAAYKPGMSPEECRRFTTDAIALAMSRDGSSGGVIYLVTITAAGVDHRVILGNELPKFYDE

[7] = target: T3, Proteasome subunit beta type-8 (Homo sapiens) (UniProt P28062); assay: Inhibition of LMP7 in human PBMC at 125 nM by ELISA; how it was run: as §2
T3 sequence (whole entry): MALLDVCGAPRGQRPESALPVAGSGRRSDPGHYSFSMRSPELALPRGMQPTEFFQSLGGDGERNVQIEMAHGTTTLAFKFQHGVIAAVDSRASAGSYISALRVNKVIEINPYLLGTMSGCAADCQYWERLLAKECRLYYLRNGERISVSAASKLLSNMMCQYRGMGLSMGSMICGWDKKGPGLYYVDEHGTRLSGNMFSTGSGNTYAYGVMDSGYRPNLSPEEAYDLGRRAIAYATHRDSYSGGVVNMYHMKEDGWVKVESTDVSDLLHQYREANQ

[8] = Clearance in Balb/c mouse at 2 mg/kg, iv; format: ADME, organism-based; conditions: in vivo
How it was run: (§3)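 Female BALB/c mice aged 7−8 weeks, given 2 mg/kg iv in 25% PEG300/WFI. Cardiac blood taken at 2, 5, 10, 20, 30, 60 and 120 min postdose into sodium heparin and processed to plasma (n = 3/time point). Proteins precipitated with acetonitrile; drug measured by LC−MS/MS. Noncompartmental analysis of mean concentrations at nominal times and target doses.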

Mus musculus [9] = assay: In vivo inhibition of LMP7 in Balb/c mouse splenocytes at 20 mg/kg, iv followed by dosing repeat on day 6, 8, 11, 13 and 15 and co-treated with 5 mg/kg, iv KZR-504 and measured on 1 hr post last dose; format: functional, organism-based; how it was run: as §1
PBMC [10] = assay: Antiinflammatory activity in human PBMC assessed as reduction in anti-CD3/CD28 antibody-stimulated IFN-gamma expression at 125 nM preincubated for 1 hr followed by anti-CD3/CD28 antibody stimulation measured after 24 hrs in presence of KZR-504 by ELISA; format: functional, cell-based
How it was run: (§4)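 Healthy-donor PBMC, thawed from cryopreservation, 250 000 cells/well in RPMI 1640/5% FBS. Pretreated 1 h at 37 °C with compound alone or combined (0.1% DMSO final), washed 4 times, then stimulated 24 h with anti-CD3 and anti-CD28 antibodies. TNFα and IFNγ in supernatants by electrochemiluminescent ELISA; expressed relative to DMSO-treated controls (n = 6).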

[11] = Half life in Balb/c mouse at 2 mg/kg, iv; format: ADME, organism-based; conditions: in vivo; how it was run: as §3
Mus musculus [12] = assay: In vivo inhibition of LMP2 in Balb/c mouse splenocytes at 20 mg/kg, iv followed by dosing repeat on day 6, 8, 11, 13 and 15 and measured on 1 hr post last dose; format: functional, organism-based; how it was run: as §1
PBMC [13] = assay: Antiinflammatory activity in human PBMC assessed as reduction in anti-CD3/CD28 antibody-stimulated TNF-alpha expression at 250 nM preincubated for 1 hr followed by anti-CD3/CD28 antibody stimulation measured after 24 hrs in presence of KZR-504 by ELISA; format: functional, cell-based; how it was run: as §4
Mus musculus [14] = assay: Antiarthritic activity in type 2 collagen antibody/LPS induced Balb/c mouse assessed as reduction in disease burden at 5 mg/kg, iv followed by dosing repeat on day 6, 8, 11, 13 and 15 and measured until day 18

**Q.** With `COc1ccc(C[C@H](NC(=O)[C@@H](C)NC(=O)[C@H]2CC[C@H](O)CC2)C(=O)N[C@@H](CC2=CCCC2)C(=O)[C@@]2(C)CO2)cc1` as the compound, how does the inhibition (Mus musculus [1]) read?
**A.** Its inhibition is “Active”.

**Q.** And the Activity (PBMC [2])?
**A.** The Activity was 30%.

**Q.** And the Activity (PBMC [3])?
**A.** Its Activity is “inactive”.

**Q.** And the inhibition [4]?
**A.** The inhibition was “Active”.

**Q.** And the Activity [5]?
**A.** Its Activity is “Non-Toxic”.

**Q.** What about the inhibition [6] of the same compound?
**A.** Its inhibition is “Active”.

**Q.** What about the inhibition [7] of the same compound?
**A.** The inhibition was “Active”.

**Q.** And the clearance [8]?
**A.** Its clearance is greater than 73 mL/min/kg.

**Q.** What about the inhibition (Mus musculus [9]) of the same compound?
**A.** The inhibition was “Active”.

**Q.** And the Activity (PBMC [10])?
**A.** The Activity was “Active”.

**Q.** What about the half-life [11] of the same compound?
**A.** The half-life was less than 7 min.

**Q.** What about the inhibition (Mus musculus [12]) of the same compound?
**A.** The inhibition was “Active”.

**Q.** For `Cc1ccc(CC[C@H](NC(=O)[C@H](Cc2ccccc2)NC(=O)[C@H](CC(C)C)NC(=O)CN2CCCCCC2)C(=O)[C@@]2(C)CO2)cc1`, which Activity (PBMC [13]) is on record?
**A.** Its Activity is “inactive”.

**Q.** Which Activity (Mus musculus [14]) does the source give for `COc1ccc([C@@H](O)[C@H](NC(=O)[C@H](C)NC(=O)CN2CCOCC2)C(=O)N[C@@H](CC2=CCCC2)C(=O)[C@@]2(C)CO2)cc1` [ZETOMIPZOMIB] here?
**A.** The Activity was “Active”.
